ChEMBL document CHEMBL1121375, “Synthesis and structure-function studies of melanocyte stimulating hormone analogues modified in the 2 and 4(7) positions: comparison of activities on frog skin melanophores and melanoma adenylate cyclase” (1980)
Square brackets hold non-standard residues; d marks the D form. Peptide text beside a SMILES is read from it. Nle = CCCC[C@H](N)C(=O)O

Legend:
[1] = test system: Melanocortin receptor (Rana berlandieri); experiment: Relative potency using frog skin bioassay system
Mus musculus = organism: Mus musculus; experiment: Relative potency using melanoma adenylate cyclase bioassay system from S-91 melanoma tumors grown in DBA/2J mice; type: functional
Outline: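 Particulate membrane fraction from S-91 melanoma tumors; 100 μg membrane protein starts the reaction. Medium: 1 mM [α-³²P]ATP, 5 mM MgCl₂, 1 mM cAMP, 0.5 mM IBMX, 1 mM DTT, 20 mM creatine phosphate, 100 U/mL creatine phosphokinase, 10 μM GTP, 30 mM Tris-HCl pH 7.5. 10 min at 30 °C; [³²P]cAMP isolated and counted. Potency from half-maximal response relative to α-MSH.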

| Compound | Potency [1] | Potency (Mus musculus) |
| --- | --- | --- |
| CCCC[C@H](NC(=O)[C@H](CCCCN)NC(=O)[C@H](Cc1ccc(O)cc1)NC(=O)[C@@H]1CCCN1C(=O)CNC(=O)[C@H](CCC(=O)O)NC(=O)[C@@H](N)CC(=O)O)C(=O)N[C@@H](CCC(=O)O)C(=O)N[C@@H](Cc1c[nH]cn1)C(=O)N[C@@H](Cc1ccccc1)C(=O)N[C@@H](CCCN=C(N)N)C(=O)N[C@@H](Cc1c[nH]c2ccccc12)C(=O)NCC(=O)N[C@@H](CO)C(=O)N1CCC[C@H]1C(=O)N1CCC[C@H]1C(=O)N[C@@H](CCCCN)C(=O)N[C@@H](CC(=O)O)C(=O)O (H-DEGPYK[Nle]EHFRWGSPPKD-OH) | 5.2 | 4.2 |
| CCCC[C@H](NC(=O)[C@H](CO)NC(=O)[C@H](Cc1ccccc1)NC(=O)[C@H](CO)NC(C)=O)C(=O)N[C@@H](CCC(=O)O)C(=O)N[C@@H](Cc1c[nH]cn1)C(=O)N[C@@H](Cc1ccccc1)C(=O)N[C@@H](CCCN=C(N)N)C(=O)N[C@@H](Cc1c[nH]c2ccccc12)C(=O)NCC(=O)N[C@@H](CCCCN)C(=O)N1CCC[C@H]1C(=O)N[C@H](C(N)=O)C(C)C | 0.82 | 0.9 |
| H-DEGPYKMEHFRWGSPPKD-OH | 0.55 | 2.2 |
